In the library only some 4.1% were active in any assay of this set; here they are far more common.
Kir21 inh – inhibitors of mouse Kir2.1 inward-rectifier potassium channel | P35561 | HEK293-Kir2.1, FluxOR thallium flux fluorescence; active compounds read low | B-score at 10 µM | 0.85% of 310,000 active | AID 1672;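 active = fluorescence ratio B-score at or below minus 3 SD of library scores, with starting-brightness B-score within 2 SD, cut at about -4.2 in these data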;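 also: channel flux triggered by added potassium and thallium sulfate stimulus; B-score of peak minus minimum fluorescence over baseline after thallium stimulus; more negative B-score means stronger Kir2.1 block with less thallium influx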
Target sequence (P35561 whole entry, looked up): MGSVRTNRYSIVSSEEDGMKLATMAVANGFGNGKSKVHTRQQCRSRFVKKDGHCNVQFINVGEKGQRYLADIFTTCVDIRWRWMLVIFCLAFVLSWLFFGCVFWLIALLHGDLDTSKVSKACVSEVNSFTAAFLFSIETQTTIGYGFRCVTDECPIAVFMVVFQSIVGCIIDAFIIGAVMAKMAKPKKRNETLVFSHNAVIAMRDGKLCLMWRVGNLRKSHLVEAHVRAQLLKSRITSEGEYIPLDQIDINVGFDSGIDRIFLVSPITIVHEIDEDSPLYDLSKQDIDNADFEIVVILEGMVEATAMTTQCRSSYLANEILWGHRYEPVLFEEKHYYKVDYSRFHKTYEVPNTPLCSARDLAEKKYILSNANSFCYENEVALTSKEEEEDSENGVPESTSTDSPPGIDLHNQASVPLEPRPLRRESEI
RGS4 inh – inhibitors of human RGS4; 0.45% of 310,000 active; HEK293 M3R/RGS4 inducible, Fluo-4 calcium flux; active compounds read high; triggered by carbachol at its EC20; B-score at 10 µM; P49798;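 active = B-score, a plate-corrected calcium signal, over three deviations above library mean, with baseline fluorescence within five deviations of library mean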;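 also: RGS4 expression induced by doxycycline in cells with stable M3 receptor; B-score is computed from the integrated fluorescence ratio over baseline after carbachol; higher B-score means a larger calcium signal and so more RGS4 inhibition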
Target sequence (P49798 whole entry, looked up): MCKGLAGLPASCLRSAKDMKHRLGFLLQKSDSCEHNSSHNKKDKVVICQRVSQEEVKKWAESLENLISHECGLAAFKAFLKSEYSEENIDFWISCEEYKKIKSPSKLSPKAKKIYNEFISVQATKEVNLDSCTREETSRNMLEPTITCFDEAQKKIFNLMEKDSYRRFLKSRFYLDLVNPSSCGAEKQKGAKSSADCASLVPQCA
MrgX1 allo act – human MrgX1 positive allosteric modulation, primary screen | Q96LB2 | MrgX1-HEK293, Fluo-4 calcium flux, FDSS; active compounds read high | B-score at 10 µM | 0.63% of 310,000 active | AID 588675;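 active = plate-corrected calcium response at least 3 library SD above typical, normal starting fluorescence, not activating the receptor alone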;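 also: compound read alongside a low EC10 to EC30 dose of BAM8-22 agonist; peak minus trough fluorescence over baseline measured at the second addition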
RGS4 act – RGS4 potentiation or activation; HEK293 M3R/inducible RGS4, carbachol calcium flux Fluo4; active compounds read low; B-score at 10 µM; 0.92% of 310,000 active; AID 463111;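 active = B-score of the integrated calcium signal more than 4 SD below the library mean, with starting fluorescence not abnormally high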;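 also: negative B-score means reduced calcium response which marks RGS4 activation or potentiation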
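Material: M3R-expressing HEK293 line, RGS4 induced by doxycycline | Schedule: Overnight RGS4 induction, 30 min dye load 37 °C, 20 min compound RT | Measured by: Fluo4 fluorescence kinetic imaging of calcium | Read-out: Integrated calcium ratio converted to B score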
MrgX1 ag – human MrgX1 receptor agonism, primary screen; Q96LB2; MrgX1-HEK293 cells, Fluo-4 calcium fluorescence, agonist mode; active compounds read high; B-score at 10 µM; 0.44% of 310,000 active;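 active = calcium response B-score plate-corrected fluorescence ratio at least 3 library SD, with starting fluorescence B-score inside 5 SD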
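Material: MrgX1-expressing HEK293 cells; input: 15,000 cells per well; doses: test compound given as first of three sequential additions; schedule: overnight plating before 1 h dye loading; technique: Fluo-4 NW calcium-flux fluorescence, kinetic read; evaluation: baseline-normalised fluorescence change ratio, B-scored; control set: plate-wise positive and negative controls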
MrgX1 antagonist – antagonists of human MrgX1 receptor; MRGX1-HEK293 calcium flux, Fluo-4, BAM8-22 antagonism; active compounds read low; 1.3% of 310,000 active; B-score at 10 µM;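 active = calcium-response B-score plate-corrected more than 3 library SD below zero, starting fluorescence within 5 deviations, no agonist response on first addition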;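 also: peak minus trough fluorescence over baseline after final BAM8-22 challenge near maximal dose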
MrgX1 antag conf – confirmation of human MrgX1 receptor antagonists. shares compounds with MrgX1 antagonist. MrgX1-HEK293, BAM8-22 calcium flux, Fluo-4; active compounds read low. remaining BAM8-22 calcium response % of control (active compounds read low), % at 10 µM. 19% of 2,300 active. AID 602420;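 active = remaining agonist calcium response no higher than 100% minus 3 SD of agonist-only control wells, with starting fluorescence near control levels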;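 also: agonist BAM8-22 given at a near maximal EC90 to ECmax level; peak minus minimum fluorescence divided by baseline after agonist addition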
HEK293 Ca flux – activity in parental HEK293 cells lacking MrgX1. fluorescence ratio F(max-min)/F0 at 10 µM. 2% of 4,000 active. Fluo-4 calcium fluorescence, FDSS. shares compounds with MrgX1 antagonist. AID 624111;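 active = duplicate-averaged calcium fluorescence ratio at least three times the standard deviation of buffer wells, a nonspecific response in parental cells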
HEK293 Ca counter – counter-screen for MrgX1 allosteric activators: effect in parental HEK293 cells | shares compounds with MrgX1 antagonist | parental HEK293 calcium flux, Fluo-4 fluorescence ratio; active compounds read high | 0.4% of 4,000 active | fluorescence ratio F(max-min)/F0 at 10 µM;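 active = calcium fluorescence ratio, averaged over duplicates, at least 3 SD of the buffer-well ratio, meaning a nonspecific response in receptor-free cells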;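 also: untransfected parental HEK293 lacking MrgX1 used as counterscreen for MrgX1 allosteric activators; fluorescence change taken during the second addition on a kinetic imager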
HEK293 Ca cntr2 – activity in parental HEK293 cells lacking MrgX1 receptor; fluorescence ratio F(max-min)/F0 at 10 µM; AID 624115; Fluo-4 calcium fluorescence (FDSS); active compounds read high; shares compounds with MrgX1 antagonist; 8.7% of 4,000 active;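 active = calcium fluorescence ratio at least three times the spread of buffer wells, meaning a non-specific response in parental cells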
A number is an active result.

Results for Cc1oc(-c2cccs2)nc1CN1CCN(CC(C)C)C(CCO)C1 (centres undefined) ?
Kir21 inh: inactive; RGS4 inh: inactive; MrgX1 allo act: inactive; RGS4 act: inactive; MrgX1 ag: inactive; MrgX1 antagonist: -4.5; MrgX1 antag conf: inactive; HEK293 Ca flux: inactive; HEK293 Ca counter: inactive; HEK293 Ca cntr2: inactive

How did CC(C)N1CCC(N2CCN(Cc3cc4c(cc3Cl)OCO4)CC2CCO)CC1 (centres undefined) do in these assays?
Kir21 inh: inactive; RGS4 inh: inactive; MrgX1 allo act: inactive; RGS4 act: inactive; MrgX1 ag: inactive; MrgX1 antagonist: inactive

What do the screens show for `Cc1c(NC(=O)C(C)c2ccc(CC(C)C)cc2)c(=O)n(-c2ccccc2)n1C` (centres undefined)?
Kir21 inh: inactive; RGS4 inh: inactive; MrgX1 allo act: inactive; RGS4 act: inactive; MrgX1 ag: inactive; MrgX1 antagonist: inactive

How did CCCCNC(=O)C1(NC(=O)Nc2ccc(C)cc2)CCCCC1 do in these assays?
Kir21 inh: inactive; RGS4 inh: inactive; MrgX1 allo act: inactive; RGS4 act: inactive; MrgX1 ag: inactive; MrgX1 antagonist: inactive

Results for Nn1c(Cc2cccc3ccccc23)nnc1SCc1c(F)cccc1Cl ?
Kir21 inh: inactive; RGS4 inh: inactive; MrgX1 allo act: inactive; RGS4 act: inactive; MrgX1 ag: inactive; MrgX1 antagonist: inactive

Results for Cc1ccc(C2=CC(c3ccc(C)cc3)n3ncnc3N2)cc1 (centres undefined) ?
Kir21 inh: inactive; RGS4 inh: inactive; MrgX1 allo act: inactive; RGS4 act: inactive; MrgX1 ag: inactive; MrgX1 antagonist: inactive

What do the screens show for `COc1ccc(Br)cc1C(=O)Nc1ccc(O)cc1`?
Kir21 inh: inactive; RGS4 inh: inactive; MrgX1 allo act: inactive; RGS4 act: inactive; MrgX1 ag: inactive; MrgX1 antagonist: inactive

How did COc1ccc(C)cc1-n1nnnc1SCC(=O)Nc1cccnc1Cl do in these assays?
Kir21 inh: inactive; RGS4 inh: inactive; MrgX1 allo act: inactive; RGS4 act: inactive; MrgX1 ag: inactive; MrgX1 antagonist: -5.9; MrgX1 antag conf: inactive; HEK293 Ca flux: inactive; HEK293 Ca counter: inactive; HEK293 Ca cntr2: inactive

Results for S=C(Nc1ccccc1)Nc1cccc(Br)c1 ?
Kir21 inh: inactive; RGS4 inh: inactive; MrgX1 allo act: inactive; RGS4 act: inactive; MrgX1 ag: inactive; MrgX1 antagonist: -5.41; MrgX1 antag conf: 63.3%; HEK293 Ca flux: inactive; HEK293 Ca counter: inactive; HEK293 Ca cntr2: inactive

What do the screens show for `Cc1cc(C)n2c(=O)c3ccc(Cl)cc3nc2c1C#N`?
Kir21 inh: inactive; RGS4 inh: inactive; MrgX1 allo act: inactive; RGS4 act: inactive; MrgX1 ag: inactive; MrgX1 antagonist: -5.8; MrgX1 antag conf: inactive; HEK293 Ca flux: inactive; HEK293 Ca counter: inactive; HEK293 Ca cntr2: inactive

How did COCCn1c(N2CCN(c3ccc(OC)cc3)CC2)nc2c1c(=O)n(C)c(=O)n2C do in these assays?
Kir21 inh: inactive; RGS4 inh: inactive; MrgX1 allo act: inactive; RGS4 act: inactive; MrgX1 ag: inactive; MrgX1 antagonist: inactive

Results for Cc1[nH]c(C)c(S(=O)(=O)NCCc2ccccc2)c1C(=O)N1CCCC1 ?
Kir21 inh: inactive; RGS4 inh: inactive; MrgX1 allo act: inactive; RGS4 act: inactive; MrgX1 ag: inactive; MrgX1 antagonist: inactive

How did CCc1ccc(OC(C)C(=O)Nc2ccc(S(=O)(=O)Nc3nccs3)cc2)cc1 (centres undefined) do in these assays?
Kir21 inh: inactive; RGS4 inh: inactive; MrgX1 allo act: inactive; RGS4 act: inactive; MrgX1 ag: inactive; MrgX1 antagonist: -6.5; MrgX1 antag conf: 74%; HEK293 Ca flux: inactive; HEK293 Ca counter: inactive; HEK293 Ca cntr2: 46

Results for COc1ccccc1NS(=O)(=O)c1cc(C(=O)NCC(c2ccco2)N(C)C)ccc1C (centres undefined) ?
Kir21 inh: inactive; RGS4 inh: inactive; MrgX1 allo act: inactive; RGS4 act: inactive; MrgX1 ag: inactive; MrgX1 antagonist: inactive

Results for COC(=O)c1sccc1NC(=O)Nc1ccc(OC)cc1OC ?
Kir21 inh: inactive; RGS4 inh: inactive; MrgX1 allo act: inactive; RGS4 act: inactive; MrgX1 ag: inactive; MrgX1 antagonist: inactive

How did Cc1ccc(-c2nc3cccnc3o2)cc1NC(=O)COc1ccc(C(C)(C)C)cc1 do in these assays?
Kir21 inh: inactive; RGS4 inh: inactive; MrgX1 allo act: inactive; RGS4 act: -8.2; MrgX1 ag: inactive; MrgX1 antagonist: -12; MrgX1 antag conf: 83%; HEK293 Ca flux: inactive; HEK293 Ca counter: inactive; HEK293 Ca cntr2: inactive

Results for COc1ccc(-n2nc([N+](=O)[O-])c(=NCCc3ccc(OC)c(OC)c3)n2O)cc1 ?
Kir21 inh: inactive; RGS4 inh: inactive; MrgX1 allo act: inactive; RGS4 act: inactive; MrgX1 ag: inactive; MrgX1 antagonist: inactive

Results for O=C(O)CN1C(=O)/C(=C\c2cccc(OCc3ccc(Cl)cc3)c2)SC1=S ?
Kir21 inh: inactive; RGS4 inh: inactive; MrgX1 allo act: inactive; RGS4 act: inactive; MrgX1 ag: inactive; MrgX1 antagonist: inactive

How did COc1cccc(CN(C(=O)c2ccco2)C2CCS(=O)(=O)C2)c1 (centres undefined) do in these assays?
Kir21 inh: inactive; RGS4 inh: inactive; MrgX1 allo act: inactive; RGS4 act: inactive; MrgX1 ag: inactive; MrgX1 antagonist: -4.8; MrgX1 antag conf: inactive; HEK293 Ca flux: inactive; HEK293 Ca counter: inactive; HEK293 Ca cntr2: inactive

What do the screens show for `COc1cccc(-c2nc(-c3ccccn3)no2)c1OC`?
Kir21 inh: inactive; RGS4 inh: inactive; MrgX1 allo act: inactive; RGS4 act: inactive; MrgX1 ag: inactive; MrgX1 antagonist: inactive

Results for CC(=O)N(C(C)=O)c1nc2nc(C)cc(C)n2n1 ?
Kir21 inh: inactive; RGS4 inh: inactive; MrgX1 allo act: inactive; RGS4 act: inactive; MrgX1 ag: inactive; MrgX1 antagonist: inactive

How did CCNc1nc2c(c(=O)[nH]c(=O)n2C)n1CC(C)C do in these assays?
Kir21 inh: inactive; RGS4 inh: inactive; MrgX1 allo act: inactive; RGS4 act: inactive; MrgX1 ag: inactive; MrgX1 antagonist: -4.6; MrgX1 antag conf: inactive; HEK293 Ca flux: inactive; HEK293 Ca counter: inactive; HEK293 Ca cntr2: inactive

Results for Cc1cc(C(=O)NNC(=O)/C=C/c2ccccc2Cl)c(C)o1 ?
Kir21 inh: inactive; RGS4 inh: inactive; MrgX1 allo act: inactive; RGS4 act: inactive; MrgX1 ag: inactive; MrgX1 antagonist: -15; MrgX1 antag conf: inactive; HEK293 Ca flux: inactive; HEK293 Ca counter: inactive; HEK293 Ca cntr2: inactive

What do the screens show for `O=C(Cn1ccc2cc(S(=O)(=O)N3CCCC3)ccc21)NCc1ccco1`?
Kir21 inh: inactive; RGS4 inh: inactive; MrgX1 allo act: inactive; RGS4 act: inactive; MrgX1 ag: inactive; MrgX1 antagonist: -4.6; MrgX1 antag conf: inactive; HEK293 Ca flux: inactive; HEK293 Ca counter: inactive; HEK293 Ca cntr2: inactive
